Data set [1] can be described thus: Clearance in mouse liver microsomes at 1 uM after 20 mins by LC-MS/MS analysis in presence of NADPH. The class given is ADME, Microsome. On the technique in general: Microsomes from liver hold many membrane-bound enzymes, among them those of drug oxidation.
Data set [2] in a line: Free plasma concentration in Hartley guinea pig at 150 mg/kg, po formulated with 40/10/50 PEG/ethanol/H2O after 3 hrs. The class given is ADME, organism-based, Cavia porcellus. Further details: dose 150 mg/kg, route oral. Conditions: in vivo. The essentials:
(§1)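 Male Sprague–Dawley rats or male Hartley guinea pigs (6−8 weeks, 250−350 g), 6−8 per group, given vehicle or compound orally at 4−5 mL/kg. At set times after dosing, rats were killed by CO₂ and guinea pigs by ip euthasol (250 mg/kg). Plasma came from cardiac-puncture blood in EDTA. CSF was taken by cisterna magna puncture into 10% BSA and snap frozen.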

Data set [3] can be described thus: Clearance in human liver microsomes at 1 uM after 20 mins by LC-MS/MS analysis in presence of NADPH. It is filed as ADME, Microsome.
Data set [4] is described as follows: Clearance in cynomolgus monkey liver microsomes at 1 uM after 20 mins by LC-MS/MS analysis in presence of NADPH. The class given is ADME, Macaca fascicularis, Microsome.
A short description of data set [5]: Free plasma concentration in Hartley guinea pig at 50 mg/kg, po formulated with 40/10/50 PEG/ethanol/H2O after 3 hrs. The class given is ADME, organism-based, Cavia porcellus. Further details: dose 50 mg/kg, route oral. Particulars: in vivo. The essentials: (§2)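 Male Hartley guinea pigs, 6−8 weeks, 250−350 g, 6−8 per group, given a single oral dose or vehicle at 4−5 mL/kg. Euthanized with euthasol 250 mg/kg ip at set times. Whole blood was taken post-mortem by cardiac puncture into EDTA and centrifuged at 4 °C. Plasma was stored at −20 °C for drug analysis.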

Data set [6] can be described thus: Drug uptake in Hartley guinea pig CSF at 50 mg/kg, po formulated with 40/10/50 PEG/ethanol/H2O after 3 hrs. Particulars: read-out: Drug uptake. The class given is ADME, organism-based, Cavia porcellus, Cerebrospinal fluid. Also noted: dose 50 mg/kg, route oral. The procedure, abridged: (§3)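 Male Hartley guinea pigs, 6–8 per group, were dosed orally at 4–5 mL/kg and euthanized with intraperitoneal euthasol at set times. CSF (40–100 μL) was collected post-mortem by cisterna magna puncture into tubes containing 10% BSA, then snap-frozen for analysis. Drug concentration was determined in the CSF; plasma and brain were also sampled.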

Data set [7] in a line: Clearance in guinea pig liver microsomes at 1 uM after 20 mins by LC-MS/MS analysis in presence of NADPH. The class given is ADME, Cavia porcellus, Microsome. Conditions: read-out: CLH.
Data set [8] is described as follows: Clearance in rat liver microsomes at 1 uM after 20 mins by LC-MS/MS analysis in presence of NADPH. It is filed as ADME, Microsome.
Data set [9] can be described thus: Drug uptake in Hartley guinea pig CSF at 150 mg/kg, po formulated with 40/10/50 PEG/ethanol/H2O after 3 hrs. The class given is ADME, organism-based, Cavia porcellus, Cerebrospinal fluid. Also noted: dose 150 mg/kg, route oral. Conditions: read-out: Drug uptake. The essentials: as §3
A short description of data set [10]: Oral bioavailability in mouse at 10 mg/kg. It is filed as ADME, organism-based. Conditions: in vivo.
Data set [11] can be described thus: Unbound brain-to-plasma concentration ratio in mouse at 10 mg/kg, po after 1 hr. The class given is ADME, organism-based. Also noted: dose 10 mg/kg, route oral. Conditions: brain and plasma (unbound), read-out: K(p,uu,brain).
In data set [12] the test system is Brain. Kind of data set: Free drug level in mouse brain at 10 mg/kg, po after 1 hr. The class given is ADME, organism-based. Particulars: in vivo. Further details: dose 10 mg/kg, route oral.
Data set [13] relates to Brain. Kind of data set: Free drug level in mouse brain at 10 mg/kg, po after 4 hrs. Further details: dose 10 mg/kg, route oral. Particulars: in vivo. The class given is ADME, organism-based.
The nature of data set [14]: Clearance in mouse at 3 mg/kg, iv and 10 mg/kg, po. It is filed as ADME, organism-based. Particulars: in vivo.
The nature of data set [15]: Unbound brain-to-plasma concentration ratio in mouse at 10 mg/kg, po after 4 hrs. The class given is ADME, organism-based. Also noted: dose 10 mg/kg, route oral. Particulars: brain and plasma (unbound), read-out: K(p,uu,brain).
Data set [16] has as its system Plasma. Kind of data set: Free plasma concentration in mouse at 10 mg/kg, po after 4 hrs. It is filed as ADME, organism-based. Also noted: dose 10 mg/kg, route oral. Particulars: in vivo.
In data set [17] the test system is Plasma. Kind of data set: Free plasma concentration in mouse at 10 mg/kg, po after 1 hr. The class given is ADME, organism-based. Further details: dose 10 mg/kg, route oral. Particulars: in vivo.
Data set [18] can be described thus: Drug uptake in Hartley guinea pig CSF at 150 mg/kg, po formulated with 0.5% HPMC/0.5% Tween 80 after 5 hrs. Also noted: dose 150 mg/kg, route oral. Particulars: read-out: Drug uptake. It is filed as ADME, organism-based, Cavia porcellus, Cerebrospinal fluid. The procedure, abridged: as §3
A short description of data set [19]: Unbound brain-to-plasma concentration ratio in Hartley guinea pig at 75 mg/kg, po formulated with 0.5% HPMC/0.5% Tween 80 after 5 hrs. Conditions: read-out: K(p,uu,brain). Further details: dose 75 mg/kg, route oral. The class given is ADME, organism-based, Cavia porcellus.
Data set [20] can be described thus: Free plasma concentration in Hartley guinea pig at 75 mg/kg, po formulated with 0.5% HPMC/0.5% Tween 80 after 5 hrs. Particulars: in vivo. The class given is ADME, organism-based, Cavia porcellus. Further details: dose 75 mg/kg, route oral. The procedure, abridged:
as §2

Data set [21] is described as follows: Free drug level in Hartley guinea pig brain at 75 mg/kg, po formulated with 0.5% HPMC/0.5% Tween 80 after 5 hrs. Also noted: dose 75 mg/kg, route oral. The class given is ADME, organism-based, Cavia porcellus. Conditions: in vivo. The procedure, abridged: as §1
Data set [22] can be described thus: Free plasma concentration in Hartley guinea pig at 150 mg/kg, po formulated with 0.5% HPMC/0.5% Tween 80 after 5 hrs. Also noted: dose 150 mg/kg, route oral. The class given is ADME, organism-based, Cavia porcellus. Conditions: in vivo. The essentials:
as §1

Data set [23] is described as follows: Drug uptake in Hartley guinea pig CSF at 75 mg/kg, po formulated with 0.5% HPMC/0.5% Tween 80 after 5 hrs. The class given is ADME, organism-based, Cavia porcellus, Cerebrospinal fluid. Also noted: dose 75 mg/kg, route oral. Particulars: read-out: Drug uptake. The procedure, abridged:
as §1

Broadly, the bioavailability is dose-corrected exposure relative to a reference, in per cent.

Take `CC1(C)Cc2ccc(-c3cncnc3)cc2[C@@]2(COC(N)=N2)C1`: the CLhep predicted at 1 µM in [1] is 23 mL/min/kg; in [3] it was 3 mL/min/kg; in data set [4], 29 mL/min/kg; in data set [8] it was 28 mL/min/kg. In addition, the “Cp(f)” value came out at 6673 nM in data set [2] and 3019 nM in data set [5]. Moreover, the concentration at 3 h in data set [6] stood at 888 nM; in data set [9] it was 5610 nM. The CLint scaled at 1 µM in data set [7] amounted to 12 mL/min/kg.
For `CN1C(=O)C2(CC(C)(C)Sc3ccc(-c4cc(F)cc(Cl)c4)cc32)N=C1N` (racemic), the CLhep predicted at 1 µM in [1] is 47 mL/min/kg. In addition, the bioavailability in [10] stood at 52%. For the same compound, in data set [11], the Kp uu at 1 h was determined as 0.29. Moreover, the “Drug uptake(free)” value in [12] was determined as 0.7 nM; in data set [13], 1.6 nM. Moreover, in data set [14], the clearance came out at 69 mL/min/kg. The Kp uu at 4 h in data set [15] worked out at 0.46. In addition, the “Cp(f)” value in data set [16] came to 3.6 nM; in [17], 2.2 nM.
On to `CN1C(=O)C2(CC(C)(C)Oc3ccc(-c4cc(F)cc(Cl)c4)cc32)N=C1N` (racemic), for which the CLhep predicted at 1 µM in [1] was 15 mL/min/kg. This compound also registered a bioavailability in data set [10] of 79%. Moreover, in data set [11], the Kp uu at 1 h is 0.09. In addition, the “Drug uptake(free)” value in data set [12] worked out at 3.8 nM; in data set [13], 7 nM. Also, the clearance in data set [14] came to 12 mL/min/kg. The Kp uu at 4 h in [15] turned out to be 0.22. Moreover, the “Cp(f)” value worked out at 32 nM in [16] and 42 nM in [17].
Regarding `CN1C(=O)[C@]2(CC(C)(C)Cc3ccc(-c4cccnc4F)cc32)N=C1N`, the CLhep predicted at 1 µM in data set [1] was 24 mL/min/kg; in data set [3] it was 3 mL/min/kg; in data set [4] it was 12 mL/min/kg; in data set [8], 60 mL/min/kg. For the same compound, the concentration at 5 h in data set [18] turned out to be 247 nM; in [23], 20 nM. Moreover, the Kp uu at 5 h in data set [19] was determined as 0.037. In addition, the “Cp(f)” value is recorded as 304 nM in data set [20] and 562 nM in data set [22]. Besides, the “Drug uptake(free)” value in data set [21] was found to be 11 nM. For the same compound, in data set [7], the CLint scaled at 1 µM was 26 mL/min/kg.
In the case of `CC1(C)Cc2ccc(-c3cncnc3)cc2C2(COC(N)=N2)C1` (racemic), the CLhep predicted at 1 µM in [1] is 16 mL/min/kg. In addition, the bioavailability in data set [10] turned out to be 34%. Also, the Kp uu at 1 h in data set [11] was found to be 1. Further, the figures for the “Drug uptake(free)” value in data set [12] and in [13] were 120 nM and 13 nM, respectively. Besides, in data set [14], the clearance was found to be 126 mL/min/kg. Also, the Kp uu at 4 h in [15] was 1.1. In addition, the “Cp(f)” value in [16] is 12 nM; in data set [17], 120 nM.
With `CN1C(=O)C2(CC(C)(C)Cc3ccc(-c4cccnc4F)cc32)N=C1N` (racemic), the CLhep predicted at 1 µM in data set [1] was 59 mL/min/kg. Further, the bioavailability in data set [10] was determined as 62%. The Kp uu at 1 h in data set [11] was 0.08. Also, the “Drug uptake(free)” value is recorded as 3.7 nM in data set [12] and 5.1 nM in [13]. Moreover, the clearance in data set [14] turned out to be 67 mL/min/kg. The Kp uu at 4 h in data set [15] was 0.18. Further, the results for the “Cp(f)” value in data set [16] and in data set [17] were 29 nM and 47 nM, respectively.
